According to ChEMBL document CHEMBL1126811, “Fluorinated and iodinated dopamine agents: D2 imaging agents for PET and SPECT” (J Med Chem, 1993):

Assays:
[1] = organism: Rattus norvegicus; type: functional, Striatum, Membrane
[2] = organism: Rattus norvegicus; type: functional, Striatum, Membrane; remark: listed apart in the source
[3] = target: D(2) dopamine receptor (Rattus norvegicus, UniProt P61169); experiment: Inhibition constant against dopamine receptor D2 in rat
How it was run: (§1)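 Filtered on protamine-pretreated (0.2%) GF/B filters, washed with cold 50 mM Tris-HCl pH 7.4, gamma-counted. Nonspecific binding defined with 10 μM (+)-butaclamol. Scatchard and competition data fitted by iterative nonlinear least squares.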

[4] = organism: Rattus norvegicus; experiment: Inhibition constant on radiolabeled [125I]FIDA2 binding to rat striatal membranes; design: species or system Striatum, Membrane
How it was run: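 Rat striatal membrane homogenate (40–60 μg protein) incubated with 125I-labeled ligand ± competitors in 0.2 mL assay buffer, 15 min at 37 °C with stirring. Filtered on protamine-pretreated (0.2%) GF/B filters, washed with cold 50 mM Tris-HCl pH 7.4, gamma-counted. Nonspecific binding defined with 10 μM (+)-butaclamol. Scatchard and competition data fitted by iterative nonlinear least squares.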

[5] = organism: Rattus norvegicus; experiment: Inhibition constant on radiolabeled [125I]FIDA1 binding to rat striatal membranes; design: species or system Striatum, Membrane
How it was run: as §1

D(2) dopamine receptor, sequence (P61169 whole entry): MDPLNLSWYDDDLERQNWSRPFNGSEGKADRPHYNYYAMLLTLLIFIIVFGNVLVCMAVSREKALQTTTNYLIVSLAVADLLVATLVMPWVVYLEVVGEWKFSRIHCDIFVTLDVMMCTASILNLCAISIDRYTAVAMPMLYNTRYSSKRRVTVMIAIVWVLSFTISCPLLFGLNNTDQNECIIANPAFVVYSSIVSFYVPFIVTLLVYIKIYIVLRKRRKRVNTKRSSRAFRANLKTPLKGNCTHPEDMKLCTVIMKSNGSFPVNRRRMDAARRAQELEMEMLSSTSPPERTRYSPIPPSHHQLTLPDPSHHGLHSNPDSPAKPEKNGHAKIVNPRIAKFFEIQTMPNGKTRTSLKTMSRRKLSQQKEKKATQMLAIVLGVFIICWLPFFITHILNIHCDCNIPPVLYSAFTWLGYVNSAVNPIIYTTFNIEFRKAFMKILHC

COC(=O)[C@@H]1[C@H]2C[C@H]3c4[nH]c5ccccc5c4CCN3C[C@@H]2CC[C@@H]1O [YOHIMBINE]
Ki [1]: 505 nM

NCCc1c[nH]c2ccc(O)cc12 [SEROTONIN]
Ki [2]: > 5000 nM

CCN1CCC[C@H]1CNC(=O)c1cc(CCCF)cc(OC)c1OC
Ki [3]: 0.02 nM

CCN1CCC[C@H]1CNC(=O)c1cc(I)ccc1OC [IODOPRIDE]
Ki [3]: 3 nM

CCc1cc(Cl)c(OC)c(C(=O)NC[C@@H]2CCCN2CC)c1O [ETICLOPRIDE]
Ki [4]: 0.06 nM
Ki [5]: 0.014 nM

CCN1CCC[C@H]1CNC(=O)c1c(O)c(Cl)cc(Cl)c1OC [RACLOPRIDE]
Ki [4]: 5 nM
Ki [5]: 2.31 nM

CCN1CCC[C@H]1CNC(=O)c1c(OC)ccc(S(N)(=O)=O)c1I [IODOSULPIRIDE]
Ki [3]: 1.5 nM

CCN1CCC[C@H]1CNC(=O)c1c(O)c(I)cc(OC)c1OC [IOXIPRIDE]
Ki [3]: 0.019 nM

CCN1CCC[C@H]1CNC(=O)c1cc(I)cc2c1OCC2
Ki [3]: 0.106 nM

CN1[C@@H]2CC[C@H]1C[C@@H](OC(=O)C(CO)c1ccccc1)C2 (some centres not stated) [ATROPINE]
Ki [1]: > 10000 nM
Ki [2]: > 10000 nM

CCN1CCC[C@@H]1CNC(=O)c1cccc(OC)c1OCCF
Ki [3]: 13 nM

CCN1CCC[C@H]1CNC(=O)c1c(OC)ccc(I)c1O [IOLOPRIDE]
Ki [3]: 0.43 nM

CC(C)(C)[C@@]1(O)CCN2C[C@@H]3c4ccccc4CCc4cccc(c43)[C@H]2C1
Ki [1]: 0.4 nM
Ki [2]: 1.05 nM

C=CCN1CC[C@]23c4c5ccc(O)c4O[C@H]2C(=O)CC[C@@]3(O)[C@H]1C5 [NALOXONE]
Ki [1]: > 10000 nM
Ki [2]: > 10000 nM

CCCN1CCC[C@@H]2Cc3n[nH]cc3C[C@H]21 [QUINPIROLE]
Ki [1]: 8000 nM

CCN1CCC[C@H]1CNC(=O)c1cc(I)cc(OC)c1OC [EPIDEPRIDE]
Ki [3]: 0.025 nM

COc1cc(Br)cc(C(=O)NC[C@@H]2CCCN2Cc2ccc(F)cc2)c1OC
Ki [3]: 0.147 nM
